Screening data: PubChem, several laboratories
Sampled rows, rich in hits. Any-hit rate of the full collection: about 3.8%.
Hep lipid drop – hepatic lipid droplet formation modulation | inhibition, % at 6.5 µM | AML12 mouse hepatocytes, oleate lipid droplets, BODIPY imaging | 0.4% of 240,000 active | AID 1656;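 active means lipid droplet intensity inhibited by at least 50%, with more than 500 cells counted; inconclusive means wells with under 300 cells, treated as cytotoxic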
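Test system: AML12 hepatocytes (mouse); reagent: oleate loading, 100 µM; dosing: one dose, 6.5 µM compound; incubation: overnight exposure; signal: fluorescence imaging, 20x objective, two fields per well; read-out basis: % inhibition of corrected integrated BODIPY droplet signal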
RGS4 act – potentiators or activators of RGS4 | HEK293 M3R/inducible RGS4, carbachol calcium flux Fluo4; active compounds read low | B-score at 10 µM | 0.92% of 310,000 active | AID 463111;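 active means B-score of the integrated calcium signal more than 4 SD below the library mean, with starting fluorescence not abnormally high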;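 further: negative B-score means reduced calcium response which marks RGS4 activation or potentiation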
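System – HEK293 FlpIn-TREx cells, stable M3R, doxycycline-inducible RGS4 · Reagent – ECmax carbachol challenge · Times – compound preincubation 20 min at room temperature before agonist · Technique – Fluo4 fluorescence kinetic imaging of calcium · Measure – B score of integrated Fluo4 ratio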
RGS4 block – human RGS4 inhibition | HEK293 M3R/RGS4 inducible, Fluo-4 calcium flux; active compounds read high; triggered by carbachol at its EC20 | B-score at 10 µM | 0.45% of 310,000 active;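 active means B-score, a plate-corrected calcium signal, over three deviations above library mean, with baseline fluorescence within five deviations of library mean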;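 further: RGS4 expression induced by doxycycline in cells with stable M3 receptor; B-score is computed from the integrated fluorescence ratio over baseline after carbachol; higher B-score means a larger calcium signal and so more RGS4 inhibition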
Target sequence (P49798 whole entry, looked up): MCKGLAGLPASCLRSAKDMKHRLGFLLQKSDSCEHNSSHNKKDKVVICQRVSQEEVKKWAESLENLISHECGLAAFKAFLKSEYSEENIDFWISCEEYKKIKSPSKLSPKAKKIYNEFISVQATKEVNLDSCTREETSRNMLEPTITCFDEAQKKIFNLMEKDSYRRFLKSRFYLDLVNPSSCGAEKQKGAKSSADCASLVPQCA
MrgX1 PAM – allosterically activates human MrgX1 receptor signaling; MrgX1-HEK293, Fluo-4 calcium flux, FDSS; active compounds read high; B-score at 10 µM; 0.63% of 310,000 active;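 active means plate-corrected calcium response at least 3 library SD above typical, normal starting fluorescence, not activating the receptor alone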;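 further: compound read alongside a low EC10 to EC30 dose of BAM8-22 agonist; peak minus trough fluorescence over baseline measured at the second addition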
MrgX1 ag – human MrgX1 receptor agonism, primary screen; Q96LB2; MrgX1-HEK293 cells, Fluo-4 calcium fluorescence, agonist mode; active compounds read high; B-score at 10 µM; 0.44% of 310,000 active; AID 588627;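 active means calcium response B-score plate-corrected fluorescence ratio at least 3 library SD, with starting fluorescence B-score inside 5 SD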
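System – MrgX1-expressing HEK293 cells · Incubation – cells plated overnight, dye loaded 0.5 h 37 °C, 0.5 h room temperature · Technique – kinetic Fluo-4 NW fluorescence of intracellular calcium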
MrgX1 antag – antagonists of human MrgX1 receptor. 1.3% of 310,000 active. MRGX1-HEK293 calcium flux, Fluo-4, BAM8-22 antagonism; active compounds read low. B-score at 10 µM. AID 588676;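 active means calcium-response B-score plate-corrected more than 3 library SD below zero, starting fluorescence within 5 deviations, no agonist response on first addition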;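 further: peak minus trough fluorescence over baseline after final BAM8-22 challenge near maximal dose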
Numbers without * were called inactive; i = inactive; ? = inconclusive; nt = no result given.

SMILES	Hep lipid drop	RGS4 act	RGS4 block	MrgX1 PAM	MrgX1 ag	MrgX1 antag
Cc1cc(C)cc(N(CCC(=O)Nc2nnc(C)s2)S(=O)(=O)c2ccc(Cl)cc2)c1	-24.7	i	i	i	i	i
CCOC(=O)c1c2c3c(cccc3n(C)c1=O)C(=O)c1ccccc1-2	23.2	i	i	i	i	i
CS(=O)(=O)Nc1nc2ccccc2[nH]1	16.9	i	i	i	i	i
CCC1C(c2ccccc2)N(C)C(c2ccccc2)CC1(O)c1ccccc1 (configuration not stated)	2.6	-7.66*	i	i	i	i
Cc1cccc(C(=O)NC(=S)NNC(=O)COc2c(C)cccc2C)c1	12.2	i	i	i	26.7*	i
CC(C)(C)CC(=O)NC(=S)Nc1ccccc1[N+](=O)[O-]	27.9	i	i	i	i	-5.68*
COCCN(C(=O)c1csnn1)C(C(=O)NC1CCCCC1)c1ccccc1 (configuration not stated)	3.6	i	i	i	i	i
Cc1ccc(NC(=O)/C(Cl)=C/c2ccccc2)cc1C	-6.2	i	i	8.96*	i	i
CCOC(=O)N1CCN(CCC(=O)c2ccc(Br)cc2)CC1	-2.7	i	i	i	i	i
N#C/C(=N\Nc1cccc(C(F)(F)F)c1)C(=O)c1csc(-c2cccnc2)n1	-2.0	i	i	i	i	-5.65*
CCCCCCCC(=O)NNC(=O)c1ccc([N+](=O)[O-])cc1	nt	i	i	7.03*	i	i
CCCOc1ccc(S(=O)(=O)n2cc(F)c(=O)[nH]c2=O)cc1	-18.5	i	i	7.94*	i	i
COc1ccccc1C(=O)NC(=O)COC(=O)Cn1[nH]c(=O)c2ccccc2c1=O	nt	i	i	i	i	-4.52*
CC1=CN2C(=N)/C(=C/c3ccc(C)o3)C(=O)N=C2S1	19.2	i	i	15.3*	i	i
O=[N+]([O-])c1ccc2nc(NS(=O)(=O)c3ccc(Cl)cc3)sc2c1	-4.2	i	i	10.6*	i	i
CC1(C)CC(=O)C(C#N)=C(NCCCO)C1	-49.4	i	i	i	i	i
C=CCN1C(=O)C2(OCCCO2)c2cc(Cl)ccc21	2.8	i	i	i	i	i
CSc1nc(SCCO)c2sc3nc(-c4ccco4)c4c(c3c2n1)CC(C)(C)OC4	nt	i	i	nt	nt	nt
COc1ccccc1NC(=O)CCC(=O)OCc1ccc(Br)cc1	9.3	i	i	i	i	i
COc1ccc(-c2nc(CN(CC3CCC(=O)N3)C(C)C)c(C)o2)c(C)c1C (configuration not stated)	2.8	i	i	i	i	i
CCCc1nc2ccccc2c(=O)n1N	-2.5	i	i	i	i	i
CCOc1ccccc1/C=C/c1onc(C)c1S(=O)(=O)N1CCC(C(=O)NC(C)C)CC1	11.9	i	i	i	i	i
CCOC(=O)CN(C(=O)CNC(=O)c1ccco1)C(C(=O)NC1CCCC1)c1ccccc1OCC (configuration not stated)	nt	i	i	i	i	-5.4*
CC(Oc1ccc(Br)cc1)C(=O)Nc1nnc(C2CC2)s1 (configuration not stated)	nt	i	i	i	i	i
CCOC(=O)C(Cc1ccccc1)NC(=O)Cn1nnc(-c2ccc(SC)cc2)n1 (configuration not stated)	nt	i	i	i	i	-6.9*
Cc1cc(Cl)ccc1Oc1ncnc2oc(-c3ccccc3)cc12	nt	i	i	11.5*	i	i
